Reference: PMC6904512 (Molecular microbiology, 2019)

What was measured:
[1] = test system: E. coli strains containing WT and mutant IMPDH; assay: Growth of engineered E. coli strains with WT or mutant IMPDH; assay type: cell-based, Escherichia coli
Procedure, shortened: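 E. coli strains carrying WT or mutant IMPDH (guaB) were precultured overnight to saturation in M9 + 1 mM IPTG + 2 g/L glucose. They were diluted 100-fold into M9 salts with 300 mg/L thiamine, 1 mM IPTG and the carbon source; for coumarate, 1 g/L with or without 5 mg/L guanosine (~18 μM). Triplicate cultures were read at OD600 in a plate reader, growth rates were curve-fitted, and standard deviation was taken over three biological replicates.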

EcIMPDH/WT = EcIMPDH/WT (Escherichia coli, UniProt P0ADG7); assay: biochemical; assay type: biochemical
Chain of EcIMPDH/WT (P0ADG7 whole entry): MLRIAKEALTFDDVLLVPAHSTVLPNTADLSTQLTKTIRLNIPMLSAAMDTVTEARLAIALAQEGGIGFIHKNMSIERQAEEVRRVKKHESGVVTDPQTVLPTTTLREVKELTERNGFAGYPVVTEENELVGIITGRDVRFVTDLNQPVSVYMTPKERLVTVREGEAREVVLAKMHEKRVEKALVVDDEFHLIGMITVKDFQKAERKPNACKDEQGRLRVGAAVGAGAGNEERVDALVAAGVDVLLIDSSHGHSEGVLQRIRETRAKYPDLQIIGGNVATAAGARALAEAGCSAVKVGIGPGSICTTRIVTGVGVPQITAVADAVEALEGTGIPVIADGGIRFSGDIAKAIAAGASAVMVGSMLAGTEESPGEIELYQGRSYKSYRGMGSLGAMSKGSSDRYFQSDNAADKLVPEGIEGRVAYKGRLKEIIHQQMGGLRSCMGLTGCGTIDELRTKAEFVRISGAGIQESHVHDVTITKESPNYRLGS

EcIMPDH/D243G = EcIMPDH/D243G (Escherichia coli, UniProt P0ADG7, D243G); assay: biochemical; assay type: biochemical
Chain of EcIMPDH/D243G (P0ADG7 whole entry D243G): as the sequence (P0ADG7 whole entry) above, with D243G counted along it

AbIMPDH = AbIMPDH (Acinetobacter baumannii, UniProt D0CF46); assay: biochemical; assay type: biochemical

Nc1nc2c(ncn2[C@@H]2O[C@H](CO)[C@@H](O)[C@H]2O)c(=O)[nH]1 [guanosine]
Effect of added guanosine on inhibition by 4-hydroxybenzaldehyde ([1]; strain JME129 (wild-type guaB), growth with glucose (Figure S6)): relieved inhibition | Effect of added guanosine on growth with coumarate ([1]; strain with wild-type IMPDH, 1 g/L coumarate, 5 mg/L guanosine): increased growth with coumarate

NC(=O)c1ccc[n+]([C@@H]2O[C@H](COP(=O)([O-])OP(=O)(O)OC[C@H]3O[C@@H](n4cnc5c(N)ncnc54)[C@H](O)[C@@H]3O)[C@@H](O)[C@H]2O)c1 [NAD]
Kii(NAD) (EcIMPDH/WT; EcIMPDH/WT, substrate inhibition by NAD, fixed 1.2 mM IMP): 4300 ± 530 µM | Km (EcIMPDH/WT; read-out: Km(NAD), EcIMPDH/WT, fixed 1.2 mM IMP, 50 nM enzyme): 210 ± 20 µM | Kii(NAD) (EcIMPDH/D243G; EcIMPDH/D243G, substrate inhibition by NAD, fixed 1.2 mM IMP): 3500 ± 690 µM | Km (EcIMPDH/D243G; read-out: Km(NAD), EcIMPDH/D243G, fixed 1.2 mM IMP, 50 nM enzyme): 210 ± 40 µM | Kii(NAD) (AbIMPDH; AbIMPDH, substrate inhibition by NAD, fixed 1.2 mM IMP): 10600 ± 1100 µM | Km (AbIMPDH; read-out: Km(NAD), AbIMPDH, fixed 1.2 mM IMP, 50 nM enzyme): 208 ± 17 µM

O=Cc1ccc(O)cc1 [4-hydroxybenzaldehyde]
Ki (EcIMPDH/WT; Ki,app(4HB), EcIMPDH/WT, 20 nM enzyme, 12 μM IMP, 500 μM NAD+, pH 7.0): 320 ± 30 µM | Inhibition mechanism with respect to IMP (EcIMPDH/WT; wild type EcIMPDH): uncompetitive inhibitor | Inhibition mechanism with respect to NAD+ (EcIMPDH/WT; wild type EcIMPDH): noncompetitive (mixed) inhibitor | Inhibition mechanism with respect to IMP (EcIMPDH/D243G; D243G EcIMPDH): uncompetitive inhibitor | Inhibition mechanism with respect to NAD+ (EcIMPDH/D243G; D243G EcIMPDH): noncompetitive (mixed) inhibitor | Ki (EcIMPDH/D243G; Ki,app(4HB), EcIMPDH/D243G, 20 nM enzyme, 12 μM IMP, 500 μM NAD+, pH 7.0): 1250 ± 50 µM | Ki (AbIMPDH): 720 ± 30 µM
